This is an account of results in ChEMBL document CHEMBL3822431, “Hydroxychalcone inhibitors of Streptococcus mutans glucosyl transferases and biofilms as potential anticaries agents” (Bioorg Med Chem Lett, 2016).

Experiment [1] concerns the target T1, Glucosyltransferase-I (Streptococcus mutans serotype c (strain ATCC 700610 / UA159)) (UniProt P08987).
T1 sequence (whole entry): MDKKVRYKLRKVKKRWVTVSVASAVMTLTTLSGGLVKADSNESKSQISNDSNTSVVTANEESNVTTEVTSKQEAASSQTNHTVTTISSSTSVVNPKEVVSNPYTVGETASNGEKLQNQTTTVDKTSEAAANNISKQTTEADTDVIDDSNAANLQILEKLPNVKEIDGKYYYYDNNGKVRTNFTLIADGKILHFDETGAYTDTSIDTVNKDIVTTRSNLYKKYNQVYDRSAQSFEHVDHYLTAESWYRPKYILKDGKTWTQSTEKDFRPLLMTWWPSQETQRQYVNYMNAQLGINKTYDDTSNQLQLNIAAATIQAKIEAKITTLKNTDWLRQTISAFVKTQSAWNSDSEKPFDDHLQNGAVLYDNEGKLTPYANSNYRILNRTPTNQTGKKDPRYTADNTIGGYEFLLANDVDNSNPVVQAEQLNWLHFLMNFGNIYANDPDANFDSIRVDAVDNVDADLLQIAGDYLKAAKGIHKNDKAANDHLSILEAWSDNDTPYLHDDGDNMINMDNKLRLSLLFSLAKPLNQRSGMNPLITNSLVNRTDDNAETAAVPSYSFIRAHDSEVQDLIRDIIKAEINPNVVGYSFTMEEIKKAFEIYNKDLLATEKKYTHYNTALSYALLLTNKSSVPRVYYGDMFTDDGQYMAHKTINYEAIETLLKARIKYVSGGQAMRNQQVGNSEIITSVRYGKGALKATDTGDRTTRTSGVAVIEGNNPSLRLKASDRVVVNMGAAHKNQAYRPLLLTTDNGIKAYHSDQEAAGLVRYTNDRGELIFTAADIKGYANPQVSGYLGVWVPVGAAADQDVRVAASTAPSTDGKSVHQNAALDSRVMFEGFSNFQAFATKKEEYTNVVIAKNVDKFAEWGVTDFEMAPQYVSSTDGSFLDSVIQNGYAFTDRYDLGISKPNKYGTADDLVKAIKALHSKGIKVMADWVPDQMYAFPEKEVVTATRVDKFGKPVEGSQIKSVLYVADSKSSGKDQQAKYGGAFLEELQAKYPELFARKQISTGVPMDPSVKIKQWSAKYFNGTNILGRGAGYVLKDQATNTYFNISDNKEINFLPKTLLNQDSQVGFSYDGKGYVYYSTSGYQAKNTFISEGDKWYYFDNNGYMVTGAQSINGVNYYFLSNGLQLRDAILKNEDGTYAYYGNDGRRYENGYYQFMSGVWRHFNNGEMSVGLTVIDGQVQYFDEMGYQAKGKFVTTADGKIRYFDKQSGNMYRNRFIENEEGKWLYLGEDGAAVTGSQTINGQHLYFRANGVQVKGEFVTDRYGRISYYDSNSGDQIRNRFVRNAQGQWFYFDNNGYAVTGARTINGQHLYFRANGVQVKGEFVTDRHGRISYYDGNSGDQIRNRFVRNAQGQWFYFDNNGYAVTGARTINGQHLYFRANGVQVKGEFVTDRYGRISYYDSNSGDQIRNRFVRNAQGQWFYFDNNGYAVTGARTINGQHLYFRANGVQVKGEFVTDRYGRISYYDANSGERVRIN
Briefly: Inhibition of Wild-type Streptococcus mutans UA159 glucosyltransferase B by zymography. A digest of the protocol:
(§1)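 S. mutans UA159 wild type co-incubated with compound at different concentrations; Gtfs concentrated from supernatants, separated by SDS-PAGE and assayed by zymography, glucan band intensity reflecting enzyme activity.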

Experiment [2] has as its target T2, Glucosyltransferase-S (Streptococcus mutans serotype c (strain ATCC 700610 / UA159)) (UniProt P49331).
T2 sequence (whole entry): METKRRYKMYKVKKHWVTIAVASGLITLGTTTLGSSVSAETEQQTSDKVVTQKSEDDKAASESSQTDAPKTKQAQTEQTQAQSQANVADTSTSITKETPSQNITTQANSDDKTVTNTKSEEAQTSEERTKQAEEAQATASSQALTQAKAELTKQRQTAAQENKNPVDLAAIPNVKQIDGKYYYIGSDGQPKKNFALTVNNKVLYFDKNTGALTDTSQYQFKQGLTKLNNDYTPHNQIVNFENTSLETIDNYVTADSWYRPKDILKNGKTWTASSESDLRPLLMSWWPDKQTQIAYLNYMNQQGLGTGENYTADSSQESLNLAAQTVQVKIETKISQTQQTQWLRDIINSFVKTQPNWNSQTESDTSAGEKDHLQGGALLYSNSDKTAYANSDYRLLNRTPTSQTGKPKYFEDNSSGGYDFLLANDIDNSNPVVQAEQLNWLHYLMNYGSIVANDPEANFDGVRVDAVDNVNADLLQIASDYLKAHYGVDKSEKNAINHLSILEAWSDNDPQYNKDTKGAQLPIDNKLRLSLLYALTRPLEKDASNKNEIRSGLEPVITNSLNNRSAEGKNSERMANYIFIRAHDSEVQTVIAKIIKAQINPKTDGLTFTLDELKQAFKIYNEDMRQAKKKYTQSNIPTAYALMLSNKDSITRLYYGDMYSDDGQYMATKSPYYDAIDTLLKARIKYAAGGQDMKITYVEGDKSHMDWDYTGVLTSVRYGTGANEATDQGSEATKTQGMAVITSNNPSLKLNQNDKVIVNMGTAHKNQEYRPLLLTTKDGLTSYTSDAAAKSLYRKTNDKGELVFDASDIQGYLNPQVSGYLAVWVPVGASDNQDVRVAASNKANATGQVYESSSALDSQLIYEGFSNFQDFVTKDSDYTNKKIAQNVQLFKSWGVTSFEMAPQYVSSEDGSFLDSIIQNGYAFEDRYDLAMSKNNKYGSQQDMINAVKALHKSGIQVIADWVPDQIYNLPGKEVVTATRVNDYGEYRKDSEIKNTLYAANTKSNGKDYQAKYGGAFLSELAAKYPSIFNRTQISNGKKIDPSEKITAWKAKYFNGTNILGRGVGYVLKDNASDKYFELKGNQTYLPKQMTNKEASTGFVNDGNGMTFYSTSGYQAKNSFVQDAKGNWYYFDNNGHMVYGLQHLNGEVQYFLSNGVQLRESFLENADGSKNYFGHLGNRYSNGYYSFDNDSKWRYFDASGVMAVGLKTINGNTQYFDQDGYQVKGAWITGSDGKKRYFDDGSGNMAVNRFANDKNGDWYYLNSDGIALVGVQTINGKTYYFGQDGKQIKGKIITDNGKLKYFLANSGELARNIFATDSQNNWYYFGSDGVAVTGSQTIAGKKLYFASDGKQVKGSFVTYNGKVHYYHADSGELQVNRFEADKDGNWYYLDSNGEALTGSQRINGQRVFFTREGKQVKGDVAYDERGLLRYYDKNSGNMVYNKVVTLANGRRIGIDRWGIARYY
The experiment can be described thus: Inhibition of Wild-type Streptococcus mutans UA159 glucosyltransferase D by zymography. A digest of the protocol:
as §1

With `O=C(/C=C\c1ccc(O)cc1O)c1cccc(O)c1`, the inhibition entry in experiment [1] and in experiment [2] was “Dose-dependent effect” in each case.
